From ChEMBL document CHEMBL1122914, “Synthesis and biological activity of pentapeptide analogues of the potent angiotensin converting enzyme inhibitor 5(S)-benzamido-4-oxo-6-phenylhexanoyl-L-proline” (J Med Chem, 1985)

Assays:
Format in all cases: functional
[1] = Percent recovery of compound in rats over 24 hr when administered orally at a dose of 4.3 mg, 4.09(uCi); and activity calculated from bile of rats at time (5-6 h)
Summary of the method: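 Adult male Sprague-Dawley rats were fasted overnight, with chow and water otherwise ad libitum. The tritiated proline-4-labelled analogue was given orally in dilute NaHCO3. Bile was collected at timed intervals and urine over 24 h. Aliquots were counted by liquid scintillation, with quench correction by automatic external standardization and a quench curve. Recovery was expressed as percent of the dosed radioactivity.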

Rattus norvegicus [2] = assay: Compound was evaluated for change in blood pressure value in hypertensive rats by peroral administration at a dose of 6.4 mg/kg at 8 hr; details: route oral
Summary of the method: (§1)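 One-clip/two-kidney renal hypertension was induced with a silver clip on the left renal artery, leaving the other kidney intact. Several weeks later, rats were cannulated and those with mean pressure above 160 mmHg were used. Four conscious rats per compound received an oral dose in 0.25% methylcellulose (5 mL/kg), and two received vehicle only. Mean aortic pressure was read before dosing, hourly for 8 h, and at 24 h.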

Rattus norvegicus [3] = assay: Compound was evaluated for its base line value in hypertensive rats by peroral administration at a dose of 6.4 mg/kg; details: route oral; summary of the method: as §1
Rattus norvegicus [4] = assay: Compound was evaluated for maximum effect in hypertensive rats by peroral administration at a dose of 6.4 mg/kg; details: route oral; summary of the method: as §1
Rattus norvegicus [5] = assay: Compound was evaluated for its base line value on hypertensive rats by peroral administration at a dose of 3.0 mg/kg; details: route oral
Rattus norvegicus [6] = assay: Compound was evaluated for its maximum effect value on hypertensive rats by peroral administration at a dose of 3.0 mg/kg; details: route oral
Rattus norvegicus [7] = assay: Compound was evaluated for itschange in blood pressure value on hypertensive rats by peroral administration at a dose of 3.0 mg/kgat 4 hr; details: dose 3 mg/kg; route oral; summary of the method: as §1
Rattus norvegicus [8] = assay: Compound was evaluated for its maximum effect value on hypertensive rats by peroral administration at a dose of 30 mg/kg; details: route oral
Rattus norvegicus [9] = assay: Compound was evaluated for itschange in blood pressure value on hypertensive rats by peroral administration at a dose of 30 mg/kg at 8 hr; details: route oral
Rattus norvegicus [10] = assay: Compound was evaluated for its base line value on hypertensive rats by peroral administration at a dose of 30 mg/kg; details: route oral
Rattus norvegicus [11] = assay: Compound was evaluated for change in blood pressure in hypertensive rats by peroral administration at a dose of 3.0 mg/kg at 1 hr; details: route oral
Rattus norvegicus [12] = assay: Compound was evaluated for maximum effect in hypertensive rats by peroral administration at a dose of 3.0 mg/kg; details: route oral

SMILES: [3H]C1CC(C(=O)O)N(C(=O)CCC(=O)C(Cc2ccccc2)NC(=O)C(CCCCN)NC(=O)C2CCC2)C1 (configuration not stated)
- Recovered radioactivity [1]: 1.42%

SMILES: CC(CC(=O)C(Cc1ccccc1)NC(=O)C(CCCCN)NC(=O)C1CCC1)C(=O)N1CCCC1C(=O)O.O=C(O)C(F)(F)F (configuration not stated)
- Mean aortic blood pressure (Rattus norvegicus [2]): -5 mmHg
- Mean aortic blood pressure (Rattus norvegicus [3]): 186 mmHg
- Mean aortic blood pressure (Rattus norvegicus [4]): 181 mmHg

SMILES: NCCCCC(NC(=O)C1CCC1)C(=O)NC(Cc1ccccc1)C(=O)CCC(=O)N1CCCC1C(=O)O.O=C(O)C(F)(F)F (configuration not stated)
- Mean aortic blood pressure (Rattus norvegicus [5]): 195 mmHg
- Mean aortic blood pressure (Rattus norvegicus [6]): 173 mmHg
- Mean aortic blood pressure (Rattus norvegicus [7]): -22 mmHg

SMILES: O=C(N[C@@H](Cc1ccccc1)C(=O)CCC(=O)N1CCC[C@H]1C(=O)O)c1ccccc1
- Mean aortic blood pressure (Rattus norvegicus [8]): 178 mmHg
- Mean aortic blood pressure (Rattus norvegicus [9]): -12 mmHg
- Mean aortic blood pressure (Rattus norvegicus [10]): 190 mmHg

SMILES: C[C@H](CS)C(=O)N1CCC[C@H]1C(=O)O [CAPTOPRIL]
- Mean aortic blood pressure (Rattus norvegicus [11]): -93 mmHg
- Mean aortic blood pressure (Rattus norvegicus [12]): 99 mmHg
